Test results: ChEMBL document CHEMBL3351585, “Design, synthesis and biological evaluation of novel peptides with anti-cancer and drug resistance-reversing activities” (Eur J Med Chem, 2015)

How the values were obtained:
[1] = Retention time of the compound by UPLC method; type: physicochemical
[2] = Cytotoxicity against human GES-1 cells after 48 hrs by MTT assay; type: cell-based; conditions: GES1, 48 h
Outline: (§1)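 Cells grown in RPMI1640 with 10% heat-inactivated FBS and 1% penicillin-streptomycin at 37 °C, 5% CO2. Log-phase cells were seeded at 5 × 10^3/well 24 h before treatment, exposed to a range of peptide concentrations for 48 h, then given MTT for 4 h. Formazan was dissolved in DMSO and A490 read. Survival was computed relative to untreated wells, and IC50 taken from the survival curve.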

K562 = assay: Anticancer activity against human K562 cells after 48 hrs by MTT assay; type: functional, cell-based; conditions: K562, 48 h; outline: as §1
MCF7 [3] = assay: Anticancer activity against human MCF7 cells after 48 hrs by MTT assay; type: functional, cell-based; conditions: MCF7, 48 h; outline: as §1
[4] = Toxicity in rabbit erythrocytes assessed as induction of hemolysis at 160 uM incubated for 1 hr by microplate reader assay; type: cell-based, Oryctolagus cuniculus; conditions: erythrocyte
Outline: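 Rabbit red blood cells in PBS were mixed 1:1 by volume with peptide solution and incubated 1 h at 37 °C, then spun at 1000 g for 5 min. Hemoglobin in the supernatant was read at 540 nm. PBS defined 0% hemolysis and 0.1% Triton X-100 defined 100%.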

MCF7 [5] = assay: Induction of cytochrome c release in extracellular region of human MCF7 cells incubated for 2 hrs by ELISA method (reference value: 15.7 +/- 0.77 ng); type: functional
MCF7 [6] = assay: Induction of cytochrome c release in mitochondria of human MCF7 cells incubated for 2 hrs by ELISA method (reference value: 347.8 +/- 14.5 ng); type: functional
MCF7 [7] = assay: Induction of cytochrome c release in cytoplasm of human MCF7 cells incubated for 2 hrs by ELISA method (reference value: 44.1 +/- 2.7 ng); type: functional
MCF7 [8] = assay: Induction of cytochrome c release in human MCF7 cells incubated for 2 hrs by ELISA method (reference value: 364.2 +/- 20.5 ng); type: functional
[9] = Anticancer activity against human MCF7/ADR cells after 48 hrs by MTT assay; type: functional, cell-based; conditions: NCI/ADR-RES; outline: as §1
[10] = Anticancer activity against human K562/ADR cells after 48 hrs by MTT assay; type: functional, cell-based; outline: as §1

Row | Compound | Retention_time [1] [min] | IC50 [2] [µM] | IC50 (K562) [µM] | IC50 (MCF7 [3]) [µM] | Activity [4] | Activity (MCF7 [5]) [ng] | Activity (MCF7 [6]) [ng] | Activity (MCF7 [7]) [ng] | Activity (MCF7 [8]) [ng] | IC50 [9] [µM] | IC50 [10] [µM]
1 | H-VKRFKKFFRKLKKQV-NH2 | 3.31 | 102 | 16.2 | 14.5 | Non-toxic | – | – | – | – | – | –
2 | H-VKRFKKFFRKLKKGV-NH2 | 3.25 | 107 | 14.8 | 15.8 | Non-toxic | – | – | – | – | – | –
3 | O=c1[nH]cc(F)c(=O)[nH]1 [FLUOROURACIL] | – | 30.9 | 31.6 | 26.9 | – | 15.7 | 319.2 | 49.6 | 357 | – | –
4 | H-VKRFKKFFRKLKKTV-NH2 | 3.44 | 110 | 17 | 19.1 | Non-toxic | – | – | – | – | – | –
5 | H-VKRFKKFFRKLKKVV-NH2 | 3.69 | 64.6 | 5 | 4.9 | Non-toxic | – | – | – | – | – | –
6 | H-VKRFKKFFRKLKKRV-NH2 | 3.13 | 93.3 | 8.7 | 5.5 | Non-toxic | – | – | – | – | – | –
7 | H-VKRFKKFFRKLKKFV-NH2 | 3.74 | 52.5 | 3.7 | 1.3 | Non-toxic | – | – | – | – | – | –
8 | H-VKRFKKFFRKLKKHV-NH2 | 3.28 | 105 | 10.5 | 5 | Non-toxic | – | – | – | – | – | –
9 | H-VKRFKKFFRKLKKDV-NH2 | 3.38 | 120 | 44.7 | 19.9 | Non-toxic | – | – | – | – | – | –
10 | COc1cccc2c1C(=O)c1c(O)c3c(c(O)c1C2=O)C[C@@](O)(C(=O)CO)C[C@@H]3O[C@H]1C[C@H](N)[C@H](O)[C@H](C)O1 [DOXORUBICIN] | – | 0.53 | 0.45 | 0.36 | – | – | – | – | – | 52.5 | 67.6
11 | H-VKRFKKFFRKLKKAV-NH2 | 3.48 | 87.1 | 8.6 | 8.9 | Non-toxic | – | – | – | – | – | –
12 | H-VKRFKKFFRKLKKEV-NH2 | 3.41 | 104 | 36.6 | 38.9 | Non-toxic | – | – | – | – | – | –
